Measured values: PMC3773219 (Biochemistry, 2013)
One block for each molecule: values may come before it.

Tests used:
Pim1 = Pim1 (Homo sapiens, UniProt P11309); test: Enzyme coupled kinase assay, Pim1; format: biochemical; settings: for reduction of Pim1 activity: relative to consensus peptide 2 (kcat/KM)
Summary of the method: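 His6-tagged human Pim1 was expressed in E. coli and purified on Ni-NTA. It was treated with alkaline phosphatase, and phospho and non-phospho forms were separated on Q-Sepharose. The coupled PK/LDH assay ran at room temperature with 20 mM MgCl2, 100 mM Tris pH 7.4, 1 mM ATP, 1 mM PEP, 0.2 mM NADH and 0–2400 μM peptide or PTP-PEST catalytic domain (aa 5–300). It was started with 40–1200 nM Pim1, read at A340, and initial rates were fitted for kcat, KM and/or kcat/KM.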

native Csk = settings: cited from earlier work
MKK6 = target: T1, MKK6 (Homo sapiens, UniProt P52564, S207E/T211E); test: Kinase assay by HPLC, MKK6; format: biochemical; settings: peptide as MKK6 substrate
T1 sequence (P52564 1-334 S207E/T211E): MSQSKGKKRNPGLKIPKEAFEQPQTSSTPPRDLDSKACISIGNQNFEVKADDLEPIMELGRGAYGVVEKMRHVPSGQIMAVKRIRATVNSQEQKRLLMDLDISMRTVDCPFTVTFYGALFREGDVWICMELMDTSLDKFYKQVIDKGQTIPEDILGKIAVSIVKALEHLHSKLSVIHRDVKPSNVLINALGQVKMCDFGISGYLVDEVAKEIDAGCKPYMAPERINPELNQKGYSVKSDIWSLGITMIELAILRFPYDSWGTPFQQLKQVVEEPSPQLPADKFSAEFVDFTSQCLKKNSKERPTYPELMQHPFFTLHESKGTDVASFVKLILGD

protein kinases = settings: cited from earlier work
GST-Csk = GST-Csk (Homo sapiens, UniProt P41240); test: Enzyme coupled kinase assay, GST-Csk; format: biochemical; settings: kcat/KM with GST-Csk relative to peptide 16
Summary of the method: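 GST-tagged wild-type human Csk was expressed in E. coli DH5α and purified on glutathione-Sepharose. The pyruvate kinase/lactate dehydrogenase coupled assay ran at room temperature in 100 mM Tris pH 7.4 with 5 mM MnCl2, 5 mM NaCl, 5 mM KCl, 10 mM DTT, 1 mM ATP, 1 mM PEP, 0.2 mM NADH and 0–2400 μM peptide. It was started with 1–3 μM GST-Csk and A340 followed continuously. Initial rates (<2 min) were fitted to Michaelis-Menten or V = kcat[E][S]/KM.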

Pim1, sequence (P11309 whole entry, the tested form may be a part): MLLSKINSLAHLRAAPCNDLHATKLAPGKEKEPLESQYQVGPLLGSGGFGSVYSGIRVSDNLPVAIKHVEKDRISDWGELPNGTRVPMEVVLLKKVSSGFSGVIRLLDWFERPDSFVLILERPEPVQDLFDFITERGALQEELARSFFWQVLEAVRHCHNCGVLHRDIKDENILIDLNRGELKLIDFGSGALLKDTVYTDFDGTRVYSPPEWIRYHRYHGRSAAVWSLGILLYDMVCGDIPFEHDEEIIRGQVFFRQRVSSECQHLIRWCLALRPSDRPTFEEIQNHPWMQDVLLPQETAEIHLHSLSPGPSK

reduction of Pim1 activity (Pim1): 62 fold
Molecule: RYRHPTPMYY [Peptide 7]

reduction of Pim1 activity (Pim1): 620 fold
Molecule: RYRDPTGMYY [Peptide 6]

Km (MKK6): > 500 µM
Molecule: Ac-RRRYEILPTWNVY-NH2 [Peptide 13]

effect of substitution on Pim1 activity (Pim1; relative to consensus peptide 2): abolished the Pim1 activity
Molecule: AYAHPTGMYY [Peptide 5]

more active than the previous consensus peptide (16) (GST-Csk): 11 fold
Molecule: Ac-DDEPIYAELADIT-NH2 [Peptide 23]

Continued, molecule first:

Molecule: Lck: Csk protein substrate
kcat/KM of Csk protein substrates (native Csk; protein substrates of Csk): 200000 M⁻¹ s⁻¹

Molecule: Ac-KKKKEEIYFFF-NH2 [Peptide 16, reference compound]
kcat/KM (native Csk; native Csk, previously reported): 6050 M⁻¹ s⁻¹

Molecule: Nc1ncnc2c1ncn2[C@@H]1O[C@H](COP(=O)(O)OP(=O)(O)OP(O)(O)=S)[C@@H](O)[C@H]1O [[γ-S]ATP, adenosine 5′-O-(3-thio)triphosphate]
decrease of catalytic activity of kinases on substitution of [γ-S]ATP for ATP (protein kinases): 15–30 fold

B1: PTP-PEST: non-receptor protein tyrosine phosphatase; recombinant catalytic domain of human PTP-PEST (amino acids 5–300) (protein, UniProt Q05209 5-300, looked up, fragment)
chain: EILRKFIQRVQAMKSPDHNGEDNFARDFMRLRRLSTKYRTEKIYPTATGEKEENVKKNRYKDILPFDHSRVKLTLKTPSQDSDYINANFIKGVYGPKAYVATQGPLANTVIDFWRMIWEYNVVIIVMACREFEMGRKKCERYWPLYGEDPITFAPFKISCEDEQARTDYFIRTLLLEFQNESRRLYQFHYVNWPDHDVPSSFDSILDMISLMRKYQEHEDVPICIHCSAGCGRTGAICAIDYTWNLLKAGKIPEEFNVFNLIQEMRTQRHSAVQTKEQYELVHRAIAQLFEKQLQL
modifications: catalytic domain GST tag
kcat/KM (Pim1; recombinant PTP-PEST protein as Pim1 substrate, enzyme-coupled assay): 34000 M⁻¹ s⁻¹
